Measured values published in ChEMBL document CHEMBL2157949 (J Med Chem, 2012).
pIC50, pKi: −log10 of the molar value. The source made the active and inactive calls. No cut-off for these calls is given here.

Tested on: not listed separately
Assay: Growth inhibition of Chinese hamster PC43-10 cells expressing reduced folate carrier incubated for 96 hrs by CellTiter-blue cell viability assay
Type: functional, cell-based
Conditions: Cricetulus griseus, PC43-10, 96 h
In the case of `Nc1nc2[nH]c(CCCCc3cc(C(=O)N[C@@H](CCC(=O)O)C(=O)O)cs3)cc2c(=O)[nH]1`, the pIC50 was < 6.00. Molecule `Nc1nc2[nH]c(CCCc3ccc(C(=O)N[C@@H](CCC(=O)O)C(=O)O)s3)cc2c(=O)[nH]1` has a pIC50 of 7.00.

Tested on: R2
Assay: Growth inhibition of Chinese hamster R2 cells expressing empty vector control incubated for 96 hrs by CellTiter-blue cell viability assay
Conditions: Cricetulus griseus, R2, 96 h
With `Nc1nc2[nH]c(CCCCc3cc(C(=O)N[C@@H](CCC(=O)O)C(=O)O)cs3)cc2c(=O)[nH]1` the pIC50 was < 6.00. `Nc1nc2[nH]c(CCCc3ccc(C(=O)N[C@@H](CCC(=O)O)C(=O)O)s3)cc2c(=O)[nH]1` gave a pIC50 of 6.54.

Target: T1, Proton-coupled folate transporter (Homo sapiens, UniProt Q96NT5)
T1 sequence (Q96NT5 whole entry): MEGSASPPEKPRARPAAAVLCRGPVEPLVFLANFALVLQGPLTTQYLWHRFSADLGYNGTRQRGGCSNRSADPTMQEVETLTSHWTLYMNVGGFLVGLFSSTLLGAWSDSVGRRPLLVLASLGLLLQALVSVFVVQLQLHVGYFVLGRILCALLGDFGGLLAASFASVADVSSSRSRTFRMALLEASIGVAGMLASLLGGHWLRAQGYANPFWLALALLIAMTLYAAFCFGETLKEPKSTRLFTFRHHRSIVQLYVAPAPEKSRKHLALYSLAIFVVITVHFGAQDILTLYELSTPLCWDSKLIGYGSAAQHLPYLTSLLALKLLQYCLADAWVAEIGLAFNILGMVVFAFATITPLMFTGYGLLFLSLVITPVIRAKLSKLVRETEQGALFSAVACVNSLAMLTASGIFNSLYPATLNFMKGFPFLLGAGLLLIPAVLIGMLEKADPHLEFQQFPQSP
Assay: Inhibition of [3H]MTX transport at human PCFT expressed in Chinese hamster R2 cells at pH 5.5 by Dixon plot
Type: cell-based
Conditions: not given
In short: (§1)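 R2/hPCFT4 CHO cells grown in spinner flasks, resuspended in HBS at pH 6.8 or MES-buffered saline at pH 5.5. Uptake quenched with ice-cold DPBS and normalized to protein. Mean ± SE, n=4–8.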
For `Nc1nc2[nH]c(CCCCc3cc(C(=O)N[C@@H](CCC(=O)O)C(=O)O)cs3)cc2c(=O)[nH]1`, the pKi was 6.38.

Tested on: R2
Assay: Growth inhibition of Chinese hamster R2 cells deficient in reduced folate carrier and human folate receptor alpha incubated for 96 hrs by CellTiter-blue cell viability assay
Type: cell-based, Cricetulus griseus
Conditions: R2, 96 h
For `Nc1nc2[nH]c(CCCCc3cc(C(=O)N[C@@H](CCC(=O)O)C(=O)O)cs3)cc2c(=O)[nH]1`, the pIC50 was < 6.00.

Target: T2, Trifunctional purine biosynthetic protein adenosine-3 (Homo sapiens, UniProt P22102)
T2 sequence (P22102 whole entry): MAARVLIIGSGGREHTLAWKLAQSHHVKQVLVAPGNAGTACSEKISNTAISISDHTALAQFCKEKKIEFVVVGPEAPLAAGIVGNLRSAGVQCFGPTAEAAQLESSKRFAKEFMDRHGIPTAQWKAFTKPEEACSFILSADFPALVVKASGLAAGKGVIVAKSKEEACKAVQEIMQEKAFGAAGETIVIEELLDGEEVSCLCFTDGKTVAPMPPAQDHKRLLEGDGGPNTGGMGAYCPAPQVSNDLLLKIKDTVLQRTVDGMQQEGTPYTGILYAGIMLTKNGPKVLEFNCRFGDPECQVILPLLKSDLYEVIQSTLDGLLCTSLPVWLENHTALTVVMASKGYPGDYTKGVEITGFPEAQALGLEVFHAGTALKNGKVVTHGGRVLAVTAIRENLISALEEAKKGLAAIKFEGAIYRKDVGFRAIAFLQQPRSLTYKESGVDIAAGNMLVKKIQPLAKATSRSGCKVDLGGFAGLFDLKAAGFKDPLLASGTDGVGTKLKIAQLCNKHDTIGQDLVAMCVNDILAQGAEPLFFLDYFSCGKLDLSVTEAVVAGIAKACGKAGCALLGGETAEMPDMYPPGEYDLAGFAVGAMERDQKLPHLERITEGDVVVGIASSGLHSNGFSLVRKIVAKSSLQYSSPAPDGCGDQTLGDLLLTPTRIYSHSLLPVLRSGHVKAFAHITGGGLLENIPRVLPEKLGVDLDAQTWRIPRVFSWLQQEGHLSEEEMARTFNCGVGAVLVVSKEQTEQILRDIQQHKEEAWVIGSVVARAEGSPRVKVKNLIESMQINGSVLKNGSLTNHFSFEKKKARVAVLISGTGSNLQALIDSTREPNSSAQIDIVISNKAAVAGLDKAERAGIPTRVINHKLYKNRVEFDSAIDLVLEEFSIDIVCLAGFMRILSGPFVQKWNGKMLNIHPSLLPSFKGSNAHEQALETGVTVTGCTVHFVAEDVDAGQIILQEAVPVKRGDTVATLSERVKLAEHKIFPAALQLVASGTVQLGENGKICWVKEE
Assay: Inhibition of GARFTase in human IGROV1 cells assessed as reduction in [14C]glycine incorporation into [14C]formyl GAR incubated for 15 hrs in complete folate free RPMI medium in presence of 2 nM leucovorin
Type: cell-based, IGROV-1
Conditions: not given
In the case of `Nc1nc2[nH]c(CCCCc3cc(C(=O)N[C@@H](CCC(=O)O)C(=O)O)cs3)cc2c(=O)[nH]1`, the pIC50 was 8.69.

Tested on: KB
Assay: Growth inhibition of human KB cells endogenously expressing RFC/FRalpha/PCFT in presence of 50 nM leucovorin incubated for 96 hrs by CellTiter-blue cell viability assay
Type: functional, cell-based
Conditions: not given
In short: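 KB cells in complete folate-free RPMI 1640 with 10% dialyzed FBS and LCV at 50 nM (versus the standard 2 nM), exposed to a range of antifolate concentrations for up to 96 h. Cell density read by CellTiter-blue fluorescence and normalized to drug-free cells. Representative data from experiments run in duplicate.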
For `Nc1nc2[nH]c(CCCCc3cc(C(=O)N[C@@H](CCC(=O)O)C(=O)O)cs3)cc2c(=O)[nH]1`, the pIC50 was < 7.70.

Tested on: not listed separately
Assay: Growth inhibition of Chinese hamster RT16 cells expressing human folate receptor alpha incubated for 96 hrs in presence of folic acid by CellTiter-blue cell viability assay
Type: functional, cell-based
Conditions: Cricetulus griseus, RT16, 96 h
In the case of `Nc1nc2[nH]c(CCCCc3cc(C(=O)N[C@@H](CCC(=O)O)C(=O)O)cs3)cc2c(=O)[nH]1`, the pIC50 was < 6.00. In the case of `Nc1nc2[nH]c(CCCc3ccc(C(=O)N[C@@H](CCC(=O)O)C(=O)O)s3)cc2c(=O)[nH]1`, the pIC50 was < 6.00.

Tested on: KB
Assay: Inhibition of colony formation of human KB cells endogenously expressing RFC/FRalpha/PCFT incubated for 14 days by methylene blue staining based clonogenicty assay
Type: functional, cell-based
Conditions: 336 h
Molecule `Nc1nc2[nH]c(CCCCc3cc(C(=O)N[C@@H](CCC(=O)O)C(=O)O)cs3)cc2c(=O)[nH]1` has a pIC50 of 9.80.

Tested on: KB
Assay: Growth inhibition of human KB cells endogenously expressing RFC/FRalpha/PCFT in presence of 10 uM thymidine incubated for 96 hrs by CellTiter-blue cell viability assay
Type: functional, cell-based
Conditions: not given
With `Nc1nc2[nH]c(CCCCc3cc(C(=O)N[C@@H](CCC(=O)O)C(=O)O)cs3)cc2c(=O)[nH]1` the “growth inhibition (GI)” value was “Active”.

Target: T3, Proton-coupled folate transporter (Homo sapiens) (UniProt Q96NT5)
T3 sequence (whole entry): T1 sequence (Q96NT5 whole entry)
Assay: Ratio of Ki for human PCFT at pH 6.8 to Ki for human PCFT at pH 5.5 by [3H]MTX transport assay
Conditions: not given
`Nc1nc2[nH]c(CCCCc3cc(C(=O)N[C@@H](CCC(=O)O)C(=O)O)cs3)cc2c(=O)[nH]1` showed a Ratio Ki of 70.

Tested on: KB
Assay: Growth inhibition of human KB cells endogenously expressing RFC/FRalpha/PCFT in presence of folic acid incubated for 96 hrs by CellTiter-blue cell viability assay
Type: functional, cell-based
Conditions: not given
In the case of `Nc1nc2[nH]c(CCCCc3cc(C(=O)N[C@@H](CCC(=O)O)C(=O)O)cs3)cc2c(=O)[nH]1`, the pIC50 was < 6.00. With `Nc1nc2[nH]c(CCCc3ccc(C(=O)N[C@@H](CCC(=O)O)C(=O)O)s3)cc2c(=O)[nH]1` the pIC50 was < 6.00.

Tested on: IGROV-1
Assay: Growth inhibition of human IGROV1 cells endogenously expressing RFC/FRalpha/PCFT in presence of folic acid incubated for 96 hrs by CellTiter-blue cell viability assay
Type: functional, cell-based
Conditions: IGROV-1, 96 h
In the case of `Nc1nc2[nH]c(CCCCc3cc(C(=O)N[C@@H](CCC(=O)O)C(=O)O)cs3)cc2c(=O)[nH]1`, the pIC50 was < 6.00. For `Nc1nc2[nH]c(CCCc3ccc(C(=O)N[C@@H](CCC(=O)O)C(=O)O)s3)cc2c(=O)[nH]1`, the pIC50 was < 6.00.

Tested on: not listed separately
Assay: Growth inhibition of Chinese hamster RT16 cells expressing human folate receptor alpha incubated for 96 hrs by CellTiter-blue cell viability assay
Type: functional, cell-based
Conditions: Cricetulus griseus, RT16, 96 h
`Nc1nc2[nH]c(CCCCc3cc(C(=O)N[C@@H](CCC(=O)O)C(=O)O)cs3)cc2c(=O)[nH]1` showed a pIC50 of 8.59.

Tested on: IGROV-1
Assay: Growth inhibition of human IGROV1 cells endogenously expressing RFC/FRalpha/PCFT in presence of 10 uM thymidine incubated for 96 hrs by CellTiter-blue cell viability assay
Type: functional, cell-based
Conditions: not given
In the case of `Nc1nc2[nH]c(CCCCc3cc(C(=O)N[C@@H](CCC(=O)O)C(=O)O)cs3)cc2c(=O)[nH]1`, the “growth inhibition (GI)” value was “Active”.

Tested on: R2
Assay: Growth inhibition of Chinese hamster R2 cells expressing human PCFT incubated for 96 hrs by CellTiter-blue cell viability assay
Type: functional, cell-based, Cricetulus griseus
Conditions: R2, 96 h
In short: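 R2/hPCFT4 CHO cells maintained beforehand in folate-free RPMI 1640 with dialyzed FBS, 25 nM LCV and G418. Assay: ~2500–5000 cells/well in folate-free RPMI 1640 (pH 7.2) with 25 nM LCV, 10% dialyzed FBS, antibiotics and L-glutamine, over a range of drug concentrations.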
In the case of `Nc1nc2[nH]c(CCCCc3cc(C(=O)N[C@@H](CCC(=O)O)C(=O)O)cs3)cc2c(=O)[nH]1`, the pIC50 was 7.20.

Tested on: IGROV-1
Assay: Growth inhibition of human IGROV1 cells endogenously expressing RFC/FRalpha/PCFT in presence of 60 uM adenosine incubated for 96 hrs by CellTiter-blue cell viability assay
Type: functional, cell-based
Conditions: not given
With `Nc1nc2[nH]c(CCCCc3cc(C(=O)N[C@@H](CCC(=O)O)C(=O)O)cs3)cc2c(=O)[nH]1` the “growth inhibition (GI)” value was “inactive”.

Tested on: KB
Assay: Growth inhibition of human KB cells endogenously expressing RFC/FRalpha/PCFT incubated for 96 hrs by CellTiter-blue cell viability assay
Type: functional, cell-based
Conditions: not given
For `Nc1nc2[nH]c(CCCCc3cc(C(=O)N[C@@H](CCC(=O)O)C(=O)O)cs3)cc2c(=O)[nH]1`, the pIC50 was 9.57.

Tested on: KB
Assay: Growth inhibition of human KB cells endogenously expressing RFC/FRalpha/PCFT in presence of 320 uM 5-amino-4-imidazolecarboxamide incubated for 96 hrs by CellTiter-blue cell viability assay
Type: functional, cell-based
Conditions: not given
With `Nc1nc2[nH]c(CCCCc3cc(C(=O)N[C@@H](CCC(=O)O)C(=O)O)cs3)cc2c(=O)[nH]1` the “growth inhibition (GI)” value was “inactive”.

Tested on: IGROV-1
Assay: Growth inhibition of human IGROV1 cells endogenously expressing RFC/FRalpha/PCFT incubated for 96 hrs by CellTiter-blue cell viability assay
Type: functional, cell-based
Conditions: IGROV-1, 96 h
With `Nc1nc2[nH]c(CCCCc3cc(C(=O)N[C@@H](CCC(=O)O)C(=O)O)cs3)cc2c(=O)[nH]1` the pIC50 was 8.85.

Target: Folate receptor alpha (Homo sapiens) (UniProt P15328)
Sequence (P15328 25-234 limits assumed): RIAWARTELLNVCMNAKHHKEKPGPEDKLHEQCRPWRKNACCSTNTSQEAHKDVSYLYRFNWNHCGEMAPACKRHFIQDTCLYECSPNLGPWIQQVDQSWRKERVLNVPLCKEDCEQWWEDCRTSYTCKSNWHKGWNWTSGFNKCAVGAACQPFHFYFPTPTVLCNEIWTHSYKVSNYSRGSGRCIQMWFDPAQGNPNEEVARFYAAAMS
Assay: not given
Type: cell-based
Conditions: CHO
With `Nc1nc2[nH]c(CCCCc3cc(C(=O)N[C@@H](CCC(=O)O)C(=O)O)cs3)cc2c(=O)[nH]1` the relative binding affinity (RBA) was > 1.

Tested on: KB
Assay: Growth inhibition of human KB cells endogenously expressing RFC/FRalpha/PCFT in presence of 60 uM adenosine incubated for 96 hrs by CellTiter-blue cell viability assay
Type: functional, cell-based
Conditions: not given
With `Nc1nc2[nH]c(CCCCc3cc(C(=O)N[C@@H](CCC(=O)O)C(=O)O)cs3)cc2c(=O)[nH]1` the “growth inhibition (GI)” value was “inactive”.

Tested on: IGROV-1
Assay: Growth inhibition of human IGROV1 cells endogenously expressing RFC/FRalpha/PCFT in presence of 320 uM 5-amino-4-imidazolecarboxamide incubated for 96 hrs by CellTiter-blue cell viability assay
Type: functional, cell-based
Conditions: not given
For `Nc1nc2[nH]c(CCCCc3cc(C(=O)N[C@@H](CCC(=O)O)C(=O)O)cs3)cc2c(=O)[nH]1`, the “growth inhibition (GI)” value was “inactive”.

Target: T1, Proton-coupled folate transporter
Assay: Inhibition of [3H]MTX transport at human PCFT expressed in Chinese hamster R2 cells at pH 6.8 by Dixon plot
Type: cell-based
Conditions: not given
In short: as §1
For `Nc1nc2[nH]c(CCCCc3cc(C(=O)N[C@@H](CCC(=O)O)C(=O)O)cs3)cc2c(=O)[nH]1`, the pKi was 4.51.
